Results published in ChEMBL document CHEMBL4602651, “Development of selective mono or dual PROTAC degrader probe of CDK isoforms” (Eur J Med Chem, 2020).
One block for each compound: values may come before it. Active and inactive are the calls of the source. No cut-off for these calls is given here.

Experiments:
[1] = biological target: T1, Protein cereblon/Cyclin-dependent kinase 2/Cyclin-dependent kinase 9 (Homo sapiens, UniProt P24941+P50750+Q96SW2); experiment: Protac activity at CRBN/CDK2/CDK9 in AR-negative human PC3 cells assessed as CDK2 degradation at 10^-1 to 10^3 nM after 12 hrs by Western blot analysis; type: cell-based; details: PC-3
[2] = biological target: T1, Protein cereblon/Cyclin-dependent kinase 2/Cyclin-dependent kinase 9; experiment: Protac activity at CRBN/CDK2/CDK9 in AR-negative human PC3 cells assessed as CDK9 degradation at 10^-1 to 10^3 nM after 12 hrs by Western blot analysis; type: cell-based; details: PC-3
[3] = system: PC-3; experiment: Antiproliferative activity against AR-negative human PC3 cells assessed as reduction in cell viability after 5 days by CCK8 assay; type: functional, cell-based; details: PC-3, 120 h
In short: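 Cells seeded at 3 × 10^3 per well for 24 h, then dosed in 10-point, 3-fold serial dilution from 10 µM. CCK-8 added after 5 days, 4 h at 37 °C, absorbance at 450 nm. IC50 averaged from three separate determinations (at least two independent runs, duplicate wells). PC-3 grown in DMEM/F12 (1:1), LO2 in RPMI 1640, both with 10% FBS.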

[4] = biological target: T1, Protein cereblon/Cyclin-dependent kinase 2/Cyclin-dependent kinase 9; experiment: Protac activity at CRBN/CDK2/CDK9 in AR-negative human PC3 cells assessed as induction of CDK2 protein degradation at 1 uM after 12 hrs by Western blot analysis; type: cell-based; details: PC-3
In short: (§1)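 PC-3 cells (5 × 10^5 per well) treated 12 h at single concentrations (50 nM, 500 nM, 1, 5 or 30 µM). RIPA lysates (50 µg) run on 10% SDS-PAGE and immunoblotted for CDK2, CDK5, CDK9 with β-tubulin loading control, then detected by chemiluminescence. Band intensities quantified densitometrically.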

[5] = biological target: T1, Protein cereblon/Cyclin-dependent kinase 2/Cyclin-dependent kinase 9; experiment: Protac activity at CRBN/CDK2/CDK9 in AR-negative human PC3 cells assessed as induction of CDK9 protein degradation at 30 uM after 12 hrs by Western blot analysis; type: cell-based; details: PC-3; in short: as §1
[6] = biological target: T1, Protein cereblon/Cyclin-dependent kinase 2/Cyclin-dependent kinase 9; experiment: Protac activity at CRBN/CDK2/CDK9 in AR-negative human PC3 cells assessed as induction of CDK9 protein degradation at 1 uM after 12 hrs by Western blot analysis; type: cell-based; details: PC-3; in short: as §1
[7] = biological target: T2, Protein cereblon/Cyclin-dependent kinase 9 (Homo sapiens) (UniProt P50750+Q96SW2); experiment: Protac activity at CRBN/CDK9 in AR-negative human PC3 cells assessed as induction of CDK9 protein degradation at 30 uM after 12 hrs by Western blot analysis; type: cell-based; details: PC-3
T2 sequence (P50750 whole entry, looked up): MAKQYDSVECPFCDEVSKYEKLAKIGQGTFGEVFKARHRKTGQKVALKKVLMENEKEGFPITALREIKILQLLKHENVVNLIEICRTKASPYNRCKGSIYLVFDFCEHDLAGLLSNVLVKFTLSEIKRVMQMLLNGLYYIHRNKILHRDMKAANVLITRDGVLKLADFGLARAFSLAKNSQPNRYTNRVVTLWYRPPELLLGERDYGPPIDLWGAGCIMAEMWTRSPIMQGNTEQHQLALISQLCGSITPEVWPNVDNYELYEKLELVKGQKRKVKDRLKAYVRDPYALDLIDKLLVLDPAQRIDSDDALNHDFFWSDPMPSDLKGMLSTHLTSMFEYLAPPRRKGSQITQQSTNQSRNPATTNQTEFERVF
T2 sequence (Q96SW2 whole entry, looked up): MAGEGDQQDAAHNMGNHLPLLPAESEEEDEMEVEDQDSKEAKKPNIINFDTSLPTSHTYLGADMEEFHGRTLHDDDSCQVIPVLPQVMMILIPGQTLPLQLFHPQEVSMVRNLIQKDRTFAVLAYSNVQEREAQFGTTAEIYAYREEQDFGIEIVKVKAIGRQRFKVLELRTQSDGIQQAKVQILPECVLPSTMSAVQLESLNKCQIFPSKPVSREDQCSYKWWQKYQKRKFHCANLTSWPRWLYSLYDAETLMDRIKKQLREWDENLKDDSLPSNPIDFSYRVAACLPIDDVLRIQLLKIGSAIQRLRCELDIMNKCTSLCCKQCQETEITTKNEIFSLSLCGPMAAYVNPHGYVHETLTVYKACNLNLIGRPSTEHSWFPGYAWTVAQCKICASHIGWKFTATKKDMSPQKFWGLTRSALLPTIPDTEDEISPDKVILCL
In short: (§2)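 PC-3 cells (DMEM/F12 1:1, 10% FBS, 1% pen/strep, 37 °C, 5% CO2) plated at 5 × 10^5 per well, exposed to compound for 12 h. RIPA lysates with protease inhibitors; 50 µg total protein run on 10% SDS-PAGE, transferred to PVDF, blocked in 5% milk/TBS-T. Probed with anti-CDK9 (1/1000), β-tubulin loading control, HRP secondary, chemiluminescence; bands scored as degradation detected or not.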

[8] = biological target: T3, Protein cereblon/Cyclin-dependent kinase 2 (Homo sapiens) (UniProt P24941+Q96SW2); experiment: Protac activity at CRBN/CDK2 in AR-negative human PC3 cells assessed as induction of CDK2 protein degradation at 50 nM after 12 hrs by Western blot analysis; type: cell-based; details: PC-3; in short: as §1
[9] = biological target: T3, Protein cereblon/Cyclin-dependent kinase 2 (Homo sapiens); experiment: Protac activity at CRBN/CDK2 in AR-negative human PC3 cells assessed as induction of CDK2 protein degradation at 30 uM after 12 hrs by Western blot analysis; type: cell-based; details: PC-3; in short: as §1
[10] = biological target: T3, Protein cereblon/Cyclin-dependent kinase 2 (Homo sapiens); experiment: Protac activity at CRBN/CDK2 in AR-negative human PC3 cells assessed as induction of CDK2 protein degradation at 1 uM after 12 hrs by Western blot analysis; type: cell-based; details: PC-3; in short: as §1
[11] = biological target: T2, Protein cereblon/Cyclin-dependent kinase 9 (Homo sapiens); experiment: Protac activity at CRBN/CDK9 in AR-negative human PC3 cells assessed as induction of CDK9 protein degradation at 50 nM after 12 hrs by Western blot analysis; type: cell-based; details: PC-3; in short: as §2
[12] = biological target: T2, Protein cereblon/Cyclin-dependent kinase 9 (Homo sapiens); experiment: Protac activity at CRBN/CDK9 in AR-negative human PC3 cells assessed as induction of CDK9 protein degradation at 5 uM after 12 hrs by Western blot analysis; type: cell-based; details: PC-3; in short: as §2
[13] = biological target: T3, Protein cereblon/Cyclin-dependent kinase 2 (Homo sapiens); experiment: Protac activity at CRBN/CDK2 in AR-negative human PC3 cells assessed as CDK2 degradation at 1 uM preincubated with proteasome inhibitor MG132 for 2 hrs and measured after 8 hrs by Western blot analysis; type: cell-based; details: PC-3
In short: (§3)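 PC-3 cells pretreated 2 h with 10 µM DMSO, AT-7519, pomalidomide or MG-132, then degrader at 1 µM for 8 h. CDK2 immunoblotted against β-tubulin loading control, with 50 µg protein per lane on 10% SDS-PAGE and ECL detection.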

[14] = biological target: T3, Protein cereblon/Cyclin-dependent kinase 2 (Homo sapiens); experiment: Protac activity at CRBN/CDK2 in AR-negative human PC3 cells assessed as CDK2 degradation at 1 uM preincubated with AT-7519 for 2 hrs and measured after 8 hrs by Western blot analysis; details: PC-3
[15] = biological target: Protein cereblon/Cyclin-dependent kinase 5 (Homo sapiens) (UniProt Q00535+Q96SW2); experiment: Protac activity at CRBN/CDK5 in AR-negative human PC3 cells assessed as induction of CDK5 protein degradation at 1 uM after 12 hrs by Western blot analysis; type: cell-based; details: PC-3; in short: as §1
Chain of Protein cereblon/Cyclin-dependent kinase 5 (Homo sapiens) (Q00535 whole entry, looked up): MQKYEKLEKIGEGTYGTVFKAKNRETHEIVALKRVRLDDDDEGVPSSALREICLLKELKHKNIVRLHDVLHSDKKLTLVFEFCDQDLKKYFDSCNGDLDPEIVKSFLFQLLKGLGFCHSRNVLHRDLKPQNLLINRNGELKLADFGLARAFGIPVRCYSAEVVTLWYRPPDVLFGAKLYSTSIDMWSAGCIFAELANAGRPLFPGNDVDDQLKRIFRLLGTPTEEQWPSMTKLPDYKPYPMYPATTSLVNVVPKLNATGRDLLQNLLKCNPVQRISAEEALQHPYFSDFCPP
Chain of Protein cereblon/Cyclin-dependent kinase 5 (Homo sapiens) (Q96SW2 whole entry, looked up): as the sequence (Q96SW2 whole entry, looked up) above

[16] = biological target: T2, Protein cereblon/Cyclin-dependent kinase 9 (Homo sapiens); experiment: Protac activity at CRBN/CDK9 in AR-negative human PC3 cells assessed as induction of CDK9 protein degradation at 1 uM after 12 hrs by Western blot analysis; type: cell-based; details: PC-3; in short: as §2
[17] = biological target: T3, Protein cereblon/Cyclin-dependent kinase 2 (Homo sapiens); experiment: Protac activity at CRBN/CDK2 in AR-negative human PC3 cells assessed as CDK2 degradation at 1 uM preincubated with pomalidomide for 2 hrs and measured after 8 hrs by Western blot analysis; type: cell-based; details: PC-3; in short: as §3
[18] = biological target: T1, Protein cereblon/Cyclin-dependent kinase 2/Cyclin-dependent kinase 9; experiment: Protac activity at CRBN/CDK2/CDK9 in AR-negative human PC3 cells assessed as induction of CDK2 protein degradation after 24 hrs by Western blot analysis; type: cell-based; details: PC-3
In short: (§4)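 PC-3 cells exposed to a degrader concentration series, then immunoblotted for CDK2 and CDK9 versus β-tubulin. The figure legend gives 24 h exposure. DC50 taken as mean of 2 determinations from densitometry.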

[19] = biological target: T1, Protein cereblon/Cyclin-dependent kinase 2/Cyclin-dependent kinase 9; experiment: Protac activity at CRBN/CDK2/CDK9 in AR-negative human PC3 cells assessed as induction of CDK9 protein degradation after 24 hrs by Western blot analysis; type: cell-based; details: PC-3; in short: as §4
[20] = system: PC-3; experiment: Induction of cell cycle arrest in human PC3 cells assessed as accumulation at S phase at 3 uM after 48 hrs by propidium iodide staining based flow cytometry (reference value: 17.96%); type: functional
[21] = system: PC-3; experiment: Induction of cell cycle arrest in human PC3 cells assessed as accumulation at G0/G1 phase at 3 uM after 48 hrs by propidium iodide staining based flow cytometry (reference value: 59.80%); type: functional
[22] = system: PC-3; experiment: Induction of cell cycle arrest in human PC3 cells assessed as accumulation at G2/M phase at 3 uM after 48 hrs by propidium iodide staining based flow cytometry (reference value: 22.24%); type: functional

SMILES: O=C(COc1cccc2c1C(=O)N(C1CCC(=O)NC1=O)C2=O)NCCOCCOCC(=O)N1CCC(NC(=O)c2n[nH]cc2NC(=O)c2c(Cl)cccc2Cl)CC1 (stereo not drawn)
Activity [12]: Active
Activity [7]: Active
IC50 [3]: 840 nM
Activity [10]: Active
Activity [13]: inactive
Activity [14]: inactive
Activity [15]: inactive
Activity [16]: inactive
Activity [17]: inactive

SMILES: O=C(NC1CCNCC1)c1n[nH]cc1NC(=O)c1c(Cl)cccc1Cl [AT-7519]
IC50 [3]: 710 nM

SMILES: O=C(CCC(=O)N1CCN(Cc2ccc(NC(=O)c3n[nH]cc3Nc3ncnc4[nH]ccc34)cc2)CC1)NCCCCCCNC(=O)COc1cccc2c1C(=O)N(C1CCC(=O)NC1=O)C2=O (stereo not drawn)
IC50 [3]: 7300 nM
Activity [18]: inactive
Activity [19]: inactive

SMILES: O=C(CCC(=O)N1CCC(NC(=O)c2n[nH]cc2NC(=O)c2c(Cl)cccc2Cl)CC1)NCCNc1cccc2c1C(=O)N(C1CCC(=O)NC1=O)C2=O (stereo not drawn)
IC50 [3]: 5950 nM

SMILES: O=C(CCC(=O)N1CCN(Cc2ccc(NC(=O)c3n[nH]cc3Nc3ncnc4[nH]ccc34)cc2)CC1)NCCCOCCOCCOCCCNC(=O)COc1cccc2c1C(=O)N(C1CCC(=O)NC1=O)C2=O (stereo not drawn)
IC50 [3]: 18300 nM
Activity [18]: inactive
Activity [19]: inactive

SMILES: O=C(COc1cccc2c1C(=O)N(C1CCC(=O)NC1=O)C2=O)NCCOCCOCC(=O)N1CCN(Cc2ccc(NC(=O)c3n[nH]cc3Nc3ncnc4[nH]ccc34)cc2)CC1 (stereo not drawn)
Activity [7]: Active
IC50 [3]: 3540 nM
Activity [8]: Active
Activity [11]: Active
Activity [16]: Active

More lines, main results first:

Activity [1]: Active
Activity [2]: Active
SMILES: O=C(CCC(=O)N1CCN(Cc2ccc(NC(=O)c3n[nH]cc3Nc3ncnc4[nH]ccc34)cc2)CC1)NCCNc1cccc2c1CN(C1CCC(=O)NC1=O)C2=O (stereo not drawn)

IC50 [3]: 2210 nM
Activity [4]: Active
Activity [5]: Active
Activity [6]: Active
SMILES: O=C(COc1cccc2c1C(=O)N(C1CCC(=O)NC1=O)C2=O)NCCCC(=O)N1CCN(Cc2ccc(NC(=O)c3n[nH]cc3Nc3ncnc4[nH]ccc34)cc2)CC1 (stereo not drawn)

Activity [7]: Active
IC50 [3]: 1380 nM
Activity [8]: Active
Activity [9]: inactive
Activity [10]: inactive
Activity [11]: Active
SMILES: O=C(CCC(=O)N1CCN(Cc2ccc(NC(=O)c3n[nH]cc3Nc3ncnc4[nH]ccc34)cc2)CC1)NCCCCNc1cccc2c1C(=O)N(C1CCC(=O)NC1=O)C2=O (stereo not drawn)

IC50 [3]: 690 nM
SMILES: CN1CCN(Cc2ccc(NC(=O)c3n[nH]cc3Nc3ncnc4[nH]ccc34)cc2)CC1
Activity [20]: 16.52%
Activity [21]: 45.58%
Activity [22]: 37.9%
